Columns and labels:
[1] = molecular target: 5-hydroxytryptamine receptor 2A (Homo sapiens, UniProt P28223); assay: Binding affinity towards human 5-hydroxytryptamine 2A receptor expressed in HEK 293 cells using [3H]ketanserin as radioligand; assay type: cell-based, HEK293
Summary of the method: (§1)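 Radioligand binding on human cloned receptors stably expressed in HEK 293 cells; 5-HT2A labelled with [3H]ketanserin, 5-HT2B with [3H]-5-HT. Values are means of at least two determinations, each within 0.2 log unit of the mean.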

[2] = molecular target: T1, 5-hydroxytryptamine receptor 2C (Homo sapiens, UniProt P28335); assay: Binding affinity towards cloned human 5-hydroxytryptamine 2C receptor expressed in HEK 293 cells using [3H]mesulergine as radioligand; assay type: cell-based, HEK293
T1 sequence (P28335 whole entry): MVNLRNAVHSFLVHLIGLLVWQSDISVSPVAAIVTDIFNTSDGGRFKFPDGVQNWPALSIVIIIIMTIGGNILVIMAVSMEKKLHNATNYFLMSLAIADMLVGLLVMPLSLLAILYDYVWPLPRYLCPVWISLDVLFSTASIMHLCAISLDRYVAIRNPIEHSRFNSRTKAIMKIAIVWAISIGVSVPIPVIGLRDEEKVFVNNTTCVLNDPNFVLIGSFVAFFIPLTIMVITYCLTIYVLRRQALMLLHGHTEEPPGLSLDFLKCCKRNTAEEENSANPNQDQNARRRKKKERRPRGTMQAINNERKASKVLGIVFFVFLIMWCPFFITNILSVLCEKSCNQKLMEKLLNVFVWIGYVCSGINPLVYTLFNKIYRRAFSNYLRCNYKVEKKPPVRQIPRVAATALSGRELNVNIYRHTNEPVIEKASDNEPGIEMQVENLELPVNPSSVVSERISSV

Rattus norvegicus [3] = species: Rattus norvegicus; assay: The dose required to reverse […]- induced hypolocomotion in rat by 50 %; assay type: functional; settings: ip, 0.5 h, read-out: ID50 (the source's name)
[4] = molecular target: 5-hydroxytryptamine receptor 2B (Homo sapiens, UniProt P41595); assay: Binding affinity towards cloned human 5-hydroxytryptamine 2B receptor expressed in HEK 293 cells using [3H]5-HT as radioligand; assay type: cell-based, HEK293; summary of the method: as §1
Chain of 5-hydroxytryptamine receptor 2B (P41595 whole entry): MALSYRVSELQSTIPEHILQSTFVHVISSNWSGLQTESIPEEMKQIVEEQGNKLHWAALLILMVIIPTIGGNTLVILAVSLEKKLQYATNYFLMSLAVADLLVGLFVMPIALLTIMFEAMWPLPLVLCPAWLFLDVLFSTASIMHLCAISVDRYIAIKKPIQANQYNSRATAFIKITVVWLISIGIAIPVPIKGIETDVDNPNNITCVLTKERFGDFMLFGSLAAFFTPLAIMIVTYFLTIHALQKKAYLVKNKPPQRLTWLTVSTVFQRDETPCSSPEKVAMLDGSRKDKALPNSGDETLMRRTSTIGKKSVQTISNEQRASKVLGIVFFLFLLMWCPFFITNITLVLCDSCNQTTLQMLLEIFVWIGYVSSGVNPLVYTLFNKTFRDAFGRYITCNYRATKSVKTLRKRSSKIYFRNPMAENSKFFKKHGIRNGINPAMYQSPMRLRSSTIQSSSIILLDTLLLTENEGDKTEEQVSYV

Rattus norvegicus [5] = assay: Percentage change punished lever presses from mean score on 6-8 rats(P<0.001) at 5 mg/kg po1h pretest; assay type: functional
Rattus norvegicus [6] = assay: Percentage change unpunished lever presses from mean score on 6-8 rats at 0.2 mg/kg po1h pretest; assay type: functional
Rattus norvegicus [7] = assay: Percentage change unpunished lever presses from mean score on 6-8 rats at 20 mg/kg po1h pretest; assay type: functional
Rattus norvegicus [8] = assay: Percentage change punished lever presses from mean score on 6-8 rats(P<0.001) at 2 mg/kg po1h pretest; assay type: functional
Rattus norvegicus [9] = assay: Percentage change unpunished lever presses from mean score on 6-8 rats at 0.5 mg/kg po1h pretest; assay type: functional
Rattus norvegicus [10] = assay: Percentage change punished lever presses from mean score on 6-8 rats(P<0.001) at 20 mg/kg po1h pretest; assay type: functional
Rattus norvegicus [11] = assay: Percentage change unpunished lever presses from mean score on 6-8 rats at 10 mg/kg po1h pretest; assay type: functional
Rattus norvegicus [12] = assay: Percentage change punished lever presses from mean score on 6-8 rats(P<0.001) at 1 mg/kg po1h pretest; assay type: functional
Rattus norvegicus [13] = assay: Percentage change punished lever presses from mean score on 6-8 rats(P<0.001) at 0.5 mg/kg po1h pretest; assay type: functional
Rattus norvegicus [14] = assay: Percentage change unpunished lever presses from mean score on 6-8 rats(P<0.01) at 5 mg/kg po1h pretest
Rattus norvegicus [15] = assay: Percentage change punished lever presses from mean score on 6-8 rats(P<0.001) at 10 mg/kg po1h pretest; assay type: functional
Rattus norvegicus [16] = assay: Percentage change unpunished lever presses from mean score on 6-8 rats(P<0.05) at 0.1 mg/kg po1h pretest; assay type: functional
Rattus norvegicus [17] = assay: Percentage change unpunished lever presses from mean score on 6-8 rats at 2 mg/kg po1h pretest; assay type: functional
Rattus norvegicus [18] = assay: Percentage change punished lever presses from mean score on 6-8 rats(P<0.001) at 0.2 mg/kg po1h pretest; assay type: functional
Rattus norvegicus [19] = assay: Percentage change unpunished lever presses from mean score on 6-8 rats at 1 mg/kg po1h pretest; assay type: functional

Chain of 5-hydroxytryptamine receptor 2A (P28223 whole entry): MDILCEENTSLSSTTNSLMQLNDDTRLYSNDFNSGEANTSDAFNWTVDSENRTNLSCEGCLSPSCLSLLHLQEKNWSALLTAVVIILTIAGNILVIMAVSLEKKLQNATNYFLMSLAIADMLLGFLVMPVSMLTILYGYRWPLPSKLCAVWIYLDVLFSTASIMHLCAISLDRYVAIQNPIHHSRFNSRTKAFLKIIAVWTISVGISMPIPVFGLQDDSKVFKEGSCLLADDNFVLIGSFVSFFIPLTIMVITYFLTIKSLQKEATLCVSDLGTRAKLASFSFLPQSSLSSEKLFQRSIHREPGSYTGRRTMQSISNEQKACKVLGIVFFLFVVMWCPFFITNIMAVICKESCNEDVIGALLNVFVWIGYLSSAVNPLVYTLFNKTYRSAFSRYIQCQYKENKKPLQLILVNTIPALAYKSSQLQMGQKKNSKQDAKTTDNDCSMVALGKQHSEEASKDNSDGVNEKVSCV

| Structure (SMILES) | Ki [1] | Ki [2] | also measured |
| --- | --- | --- | --- |
| CSc1cc2c(cc1OC(F)(F)F)N(C(=O)Nc1cccnc1)CC2 | 3.16 µM | 0.0251 µM | – |
| CN(C)c1ccc2c(c1)CCN2C(=O)Nc1cccnc1 | > 6.31 µM | 0.316 µM | – |
| CC(C)Oc1cc2c(cc1Cl)N(C(=O)Nc1cccnc1)CC2 | > 6.31 µM | 0.0158 µM | ED50 (Rattus norvegicus [3]): 4 mg/kg |
| Cc1ccc2c(c1)CCN2C(=O)Nc1cccnc1 | 5.01 µM | 0.158 µM | – |
| CSc1cc2c(cc1C(F)(F)C(F)(F)F)N(C(=O)Nc1cccnc1)CC2 | 2.51 µM | 0.00398 µM | Ki [4]: 0.0316 µM; ED50 (Rattus norvegicus [3]): 5 mg/kg |
| CSc1cc2c(cc1I)N(C(=O)Nc1cccnc1)CC2 | 0.501 µM | 0.002 µM | ED50 (Rattus norvegicus [3]): 3.2 mg/kg |
| CSc1cc2c(cc1C#N)N(C(=O)Nc1cccnc1)CC2 | 2.51 µM | 0.0158 µM | – |
| CSc1ccc2c(c1)CCN2C(=O)Nc1cccnc1 | 3.98 µM | 0.0398 µM | – |
| CC(C)Sc1cc2c(cc1C(F)(F)F)N(C(=O)Nc1cccnc1)CC2 | 5.01 µM | 0.0316 µM | – |
| COc1cc2c(cc1C(F)(F)F)N(C(=O)Nc1cccnc1)CC2 | 1 µM | 0.01 µM | Change (Rattus norvegicus [5]): 37%; Change (Rattus norvegicus [6]): 2%; Change (Rattus norvegicus [7]): -1%; Change (Rattus norvegicus [8]): 34%; Change (Rattus norvegicus [9]): 2%; Change (Rattus norvegicus [10]): 62%; Change (Rattus norvegicus [11]): 0%; Change (Rattus norvegicus [12]): 28%; Change (Rattus norvegicus [13]): 36%; ED50 (Rattus norvegicus [3]): 0.8 mg/kg; Change (Rattus norvegicus [14]): 8%; Change (Rattus norvegicus [15]): 63%; Change (Rattus norvegicus [16]): 8%; Change (Rattus norvegicus [17]): 3%; Change (Rattus norvegicus [18]): 26%; Change (Rattus norvegicus [19]): -2% |
| O=C(Nc1cccnc1)N1CCc2cc(OCC3CC3)c(C(F)(F)F)cc21 | 3.98 µM | 0.02 µM | – |
| Cc1ccc2c(c1Br)CCN2C(=O)Nc1cccnc1 | 0.126 µM | 0.00794 µM | – |
| O=C(Nc1cccnc1)N1CCc2cc(-c3ccccc3)c(Cl)cc21 | 3.98 µM | 0.126 µM | – |
| O=C(Nc1cccnc1)N1CCc2ccccc21 | – | 1.26 µM | – |
| COc1cc2c(cc1Br)N(C(=O)Nc1cccnc1)CC2 | 1.58 µM | 0.0126 µM | ED50 (Rattus norvegicus [3]): 1.8 mg/kg |
| O=C(Nc1cccnc1)N1CCc2cc(Cl)c(Cl)cc21 | 0.251 µM | 0.00794 µM | – |
| O=C(Nc1cccnc1)N1CCc2cc(Cl)c(C(F)(F)F)cc21 | 0.158 µM | 0.00631 µM | – |
| CC(C)c1ccc2c(c1)CCN2C(=O)Nc1cccnc1 | 2 µM | 0.0794 µM | – |
| CCCc1cc2c(cc1Cl)N(C(=O)Nc1cccnc1)CC2 | 1.26 µM | 0.02 µM | – |
| CC(C)c1cc2c(cc1Cl)N(C(=O)Nc1cccnc1)CC2 | 2 µM | 0.02 µM | – |
| Cc1c(Cl)cc2c(c1Cl)CCN2C(=O)Nc1cccnc1 | 0.0316 µM | 0.00398 µM | – |
| O=C(Nc1cccnc1)N1CCc2cc(-c3ccccc3)ccc21 | 5.01 µM | 0.126 µM | – |
| CSc1ccc2c(c1Cl)CCN2C(=O)Nc1cccnc1 | 5.01 µM | 0.0631 µM | – |
| Cc1cc2c(cc1Br)N(C(=O)Nc1cccnc1)CC2 | 0.0631 µM | 0.00398 µM | – |
| CSc1cc2c(cc1Br)CCN2C(=O)Nc1cccnc1 | 2.51 µM | 0.0501 µM | – |
| CC(=O)c1cc2c(cc1C(F)(F)F)N(C(=O)Nc1cccnc1)CC2 | 3.16 µM | 0.0501 µM | – |
